Test results: the RNAGym collection of RNA variant scans (doi:10.1126/science.aae0568)
This sample holds only a part of the variants without activity.

B1: tRNA (parent)
chain: GUUCCGUUGGCGUAAUGGUAACGCGUCUCCCUCCUAAGGAGAAGACUGCGGGUUCGAGUCCCGUACGGAACG

Variants of: B1
Test: yeast fitness relative to wild type (ratio to wild type); higher = fitter; tRNA-Arg(CCU), competitive growth, 37 C, YPD
Outline: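 Changes in genotype frequencies gave Darwinian fitness relative to wild type. Frequencies were read by 100-nucleotide paired-end sequencing of gene amplicons before and after pooled Saccharomyces cerevisiae strains, carrying tRNA-Arg(CCU) gene variants at the native locus, were competed in YPD at 37°C for 24 hours in six replicates. A genotype was kept only with ≥ 100 starting reads, and estimates < 0.5 were set to 0.5.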

| Variant | yeast fitness |
| --- | --- |
| C5G G25A G48A | 0.724 |
| C5A C11U C49U | ≤ 0.5 |
| C4A U32A G38C U47A | ≤ 0.5 |
| A14C C22G G63A | 0.642 |
| A15U C22G G58C G68A | ≤ 0.5 |
| G41C A43G U54A C66U | ≤ 0.5 |
| G6C U16C C46G C62U C66U | ≤ 0.5 |
| G12C C27G A37G | ≤ 0.5 |
| G12A U32A A40U G41C C46A G52A | ≤ 0.5 |
| A15C A36U C49U A65C | ≤ 0.5 |
| C4U C5G C29U U32A C33U G67U A70G | 0.54 |
| C5U C27U A36G | 0.75 |
| U7G G58A | 0.942 |
| A14G C31A A43G | 0.679 |
| C5G C30U U47A G51A A57G | ≤ 0.5 |
| C31U G41C A43C | 0.722 |
| C11U A14G C24G | ≤ 0.5 |
| U3G G18A | 0.694 |
| C22G G63C | 0.623 |
| C22G A69G | 0.952 |
| G12C G25C A69U | ≤ 0.5 |
| C4A G17A G41A U47C G50C | ≤ 0.5 |
| C24U A42U G51C | ≤ 0.5 |
| U28G A57U U59C | ≤ 0.5 |

| Variant | yeast fitness |
| --- | --- |
| C22U G23A A70C | ≤ 0.5 |
| A14U G67A | 0.733 |
| A15G A37C G50C | 0.601 |
| C49U G58C C62G A69C | 0.559 |
| C5G C61U A69C | ≤ 0.5 |
| A20C A45C C46U | 0.587 |
| C27A A36G C61G C66U A69U | ≤ 0.5 |
| A57C C60U | 0.552 |
| C27G A45U G56C | 0.531 |
| C31U U35A G51C | ≤ 0.5 |
| A45C G52A U53C G58A C62G | ≤ 0.5 |
| G25A C31A A45C G50A | 0.536 |
| C5G U19A A45C | 0.779 |
| C4U G12C C60G A70C | ≤ 0.5 |
| U13A G23C C27G U53C | ≤ 0.5 |
| G41A C62A A70C | ≤ 0.5 |
| C5G C31A | 0.79 |
| C27U C33A C49G | ≤ 0.5 |
| U7G A45C C49U | 0.508 |
| C11A G56A C66G | 0.533 |
| C5G G17A C46G | 0.538 |
| U3A C46G C49U G56C | 0.734 |
| A15G G23C C30A A42C G51C C61A G67A | ≤ 0.5 |
| C11U U28C G44C | 0.557 |

| Variant | yeast fitness |
| --- | --- |
| A37C G50C | 0.551 |
| U2A A20G G44A | 0.531 |
| U16C U54A | 0.685 |
| A65G G68A | 0.924 |
| G67U A69G | 1.05 |
| C5U C34A U53A | 0.562 |
| U8A U26C | 0.646 |
| G17C C33G A70G | ≤ 0.5 |
| C4A U7A U8A C46A G48A U64G | ≤ 0.5 |
| A15U A57U A70C | ≤ 0.5 |
| U32C A42U | 0.974 |
| C31U C49U U64A | 0.685 |
| U26A C29G A43G A45U | ≤ 0.5 |
| C4A C5A A20U A69C | 0.551 |
| C5A A20C A21G A65G C66U | ≤ 0.5 |
| U16C C22U A40G A43U C46G C49G C62U | 0.55 |
| G12C U13A A20C A21G U26G | ≤ 0.5 |
| U47A A65C C66G | ≤ 0.5 |
| C11A C33A G68A | 0.557 |
| A21G C62G | 1.02 |
| A14C U19A A21G C31U | ≤ 0.5 |
| C24G A65U | 0.742 |
| A20U C34G G48C | 0.53 |
| G44A | 0.982 |

| Variant | yeast fitness |
| --- | --- |
| G12A C31U U53A U54G G58C C62U | 0.635 |
| C30G C62A | 0.61 |
| C11A A21C U53A C62U | ≤ 0.5 |
| C4G A40G | 0.74 |
| C46U C61U | 0.956 |
| U47A A65U | 0.68 |
| C24A A43G A70C | ≤ 0.5 |
| C30A A65G | 1.02 |
| U3C G38A | 1.05 |
| G6C C31U C34G | ≤ 0.5 |
| C30G C34G G63C | ≤ 0.5 |
| C11U C33U A43G | 0.595 |
| A15U U16A C27G | 0.59 |
| U2A U32A A65U A69C | ≤ 0.5 |
| C29G U35C U54C U64C | ≤ 0.5 |
| C11G U13G C30U U32A A37G A40U A57U | ≤ 0.5 |
| G56C G63A | 0.571 |
| G12C A20U C22A | 0.927 |
| C5G C29G U32A A37U | ≤ 0.5 |
| A15U C27U C34U G41C U47G | 0.555 |
| A14C U28A U53G | 0.57 |
| G9C A37U G52A | ≤ 0.5 |
| C22G U28A C31G C55A | ≤ 0.5 |
| A15G U35A | 0.602 |

| Variant | yeast fitness |
| --- | --- |
| C24U C27U A40G | 0.563 |
| C4U C31G C34U A43U | 0.786 |
| G23C C30G G63A | ≤ 0.5 |
| C24A U32C G39C A70C | ≤ 0.5 |
| U16C A43G U59C | 0.609 |
| A20C C27G | 0.633 |
| G6A G18C C61G | 0.563 |
| U2C A14G C31G G58A | ≤ 0.5 |
| C5U C11U A69U | 0.734 |
| C22A A43C | 0.694 |
| A37U C60U C62G U64A A69U | ≤ 0.5 |
| U3C G6A U54C C61G | ≤ 0.5 |
| C4U A15U U16A G23C G25A A57U A69U | ≤ 0.5 |
| U2A G41C G50C | ≤ 0.5 |
| C4U C11U C31G C46A G63C A65U | ≤ 0.5 |
| C34G C55U G63A | ≤ 0.5 |
| G10A G23C C29U A36C C49G A70C | 0.553 |
| A20C C22U G39C | ≤ 0.5 |
| C11A U13C G23C U32G C34A | ≤ 0.5 |
| U28A G41A G56A C62U | ≤ 0.5 |
| C11A C46U A57C C66A | ≤ 0.5 |
| U2G C4A A37U | ≤ 0.5 |
| C11G A45C | 0.59 |
| U2A G38C G44C A69U | ≤ 0.5 |

| Variant | yeast fitness |
| --- | --- |
| U2G C27U | 0.878 |
| U19A G39C A69U | 0.574 |
| C22U U28C C34U A40C U64A | 0.762 |
| C4A U16C G17A G56C | ≤ 0.5 |
| C11G C24G A57G | ≤ 0.5 |
| C4A C29G C33G A43U | ≤ 0.5 |
| C4A U7G G12C C60U C62G | ≤ 0.5 |
| U7G A36U | 0.777 |
| C30G G58C | 0.637 |
| U13A U35C C46U C55G | ≤ 0.5 |
| A15C U47A G52A | 0.576 |
| G17C A43U | 0.589 |
| C4U C11A G12A G48A A57C | ≤ 0.5 |
| G56C A57G | 0.706 |
| C22A G48A C49U G50A G51C U64A A70C | 0.563 |
| C22U G25C C62U | 0.67 |
| C4A U8C | 0.887 |
| C11G C27U A43C A65U | ≤ 0.5 |
| U7C A43U C49G | ≤ 0.5 |
| G10A A37G C49G | ≤ 0.5 |
| C4U G52C C61A | 0.581 |
| U3A U35A | 0.658 |
| A20U G67A | 0.657 |
| G9C U13A G25A A40C A57C C61U G67A | ≤ 0.5 |

| Variant | yeast fitness |
| --- | --- |
| G17A A20G C30A | 0.628 |
| U16A C22G C61U A65G | ≤ 0.5 |
| G23A C24U | 0.94 |
| U8C C24A C46G G63A | 0.597 |
| A65G | 0.999 |
| U32C A36U G38A G50A | 0.584 |
| A15G A20U C24G A42G U54C | 0.575 |
| U2A U26C C55U | ≤ 0.5 |
| U3G C27G G50C | ≤ 0.5 |
| C27U C33G A43G A45C | 0.634 |
| U2G A37C U54C | ≤ 0.5 |
| A15C A21G C22U A43U A57U | ≤ 0.5 |
| A15G U19G A42G | 0.702 |
| G12A C34A G52C C60A | ≤ 0.5 |
| C33G U35C U59A | 0.594 |
| U19A C24U G38A U54C C55U C66A | ≤ 0.5 |
| A37G U53C | 0.553 |
| C5G G50C | 0.701 |
| C5G A21G C31G A36C A57G C62U | 0.586 |
| U7G C55G G56C | 0.608 |
| A14G G68A | 0.653 |
| C11A A20C U28C A37U A40C G48A | ≤ 0.5 |
| C4G A14U U32C A45U C49G U64C | ≤ 0.5 |
